In brackets after ≈: the same amount, converted by molar mass.
Tests used:
Enterococcus faecium = test: In vitro antibacterial activity against gram-positive Enterococcus faecium ATCC 8043; type: functional
Procedure, shortened: (§1)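 Agar dilution MIC determination following the National Committee for Clinical Laboratory Standards recommendations.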

Escherichia coli [1] = test: In vitro antibacterial activity against gram negative Escherichia coli KNK 437; type: functional; procedure, shortened: as §1
Pseudomonas aeruginosa [2] = test: In vivo efficacy against Pseudomonas aeruginosa 5007 in mouse protection test after subcutaneous administration; type: functional
Procedure, shortened: (§2)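 Mouse protection model: mice infected intravenously with 100-fold LD50 of the organism. Compound given by subcutaneous injection or oral gavage at 1 and 5 h after infection, over a dose range. Deaths tracked for 7 days post-inoculation. ED50 is the dose giving 50% survival of treated mice over the trial.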

Mus musculus [3] = test: In vivo efficacy against Pseudomonas aeruginosa 5007 in mouse protection test […]; type: functional; procedure, shortened: as §2
Staphylococcus aureus [4] = test: In vivo efficacy against Staphylococcus aureus NCTC 10649M in mouse protection test after p.o. administration.; type: functional; procedure, shortened: as §2
Staphylococcus aureus [5] = test: In vivo efficacy against Staphylococcus aureus NCTC 10649M in mouse; type: functional; settings: Staphylococcus aureus; read-out: ED50; procedure, shortened: as §2
Mus musculus [6] = test: In vivo efficacy against Streptococcus pneumoniae ATCC 6303 in mouse protection test after administration by oral gavage.; type: functional; procedure, shortened: as §2
Streptococcus pneumoniae = test: In vivo efficacy against Streptococcus pneumoniae ATCC 6303 in mouse protection test after s.c. administration.; type: functional; procedure, shortened: as §2
Escherichia coli [7] = test: In vivo efficacy against Escherichia coli JUHL in mouse protection test after p.o. administration.; type: functional; procedure, shortened: as §2
Escherichia coli [8] = test: In vivo efficacy against Escherichia coli JUHL in mouse protection test after subcutaneous administration; type: functional; procedure, shortened: as §2
Pseudomonas aeruginosa [9] = test: In vitro antibacterial activity against Gram-negative Pseudomonas aeruginosa 5007; type: functional; procedure, shortened: as §1
Pseudomonas aeruginosa [10] = test: In vitro antibacterial activity against gram negative P. aeruginosa DPHP 5263; type: functional; procedure, shortened: as §1
Burkholderia cepacia = test: In vitro antibacterial activity against gram negative Pseudomonas cepacia 2961; type: functional; procedure, shortened: as §1
Staphylococcus aureus [11] = test: In vitro antibacterial activity against gram-positive Staphylococcus aureus 1775; type: functional; procedure, shortened: as §1
Staphylococcus aureus [12] = test: In vitro antibacterial activity against gram-positive Staphylococcus aureus NCTC 10649M; type: functional; procedure, shortened: as §1
Streptococcus pyogenes [13] = test: In vitro antibacterial activity against gram positive Streptococcus pyogenes 930; type: functional; procedure, shortened: as §1
Mus musculus [14] = test: IIn vivo efficacy against Streptococcus pneumoniae ATCC 6303 in mouse protection test after oral administration by oral gavage
Streptococcus pyogenes [15] = test: In vitro antibacterial activity against Streptococcus pyogenes 930 an erythromycin-resistant; type: functional
Procedure, shortened: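 MIC by agar dilution following National Committee for Clinical Laboratory Standards recommendations. P. cepacia 2961 is a ciprofloxacin-resistant strain; S. pyogenes 930 is erythromycin-resistant.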

Mus musculus [16] = test: In vivo efficacy against Staphylococcus aureus NCTC 10649M in mouse protection test after administration by subcutaneous administration; type: functional; settings: sc; procedure, shortened: as §2
Pseudomonas aeruginosa [17] = test: In vivo efficacy against Pseudomonas aeruginosa 5007 in mouse protection test after administration by oral gavage; type: functional; procedure, shortened: as §2
Staphylococcus aureus [18] = test: In vitro antibacterial activity against gram-positive Staphylococcus aureus NCTC 10649M
Mus musculus [19] = test: In vivo efficacy against Streptococcus pneumoniae ATCC 6303 in mouse protection test after administration by oral gavage; type: functional; procedure, shortened: as §2
Mus musculus [20] = test: In vivo efficacy against Escherichia coli JUHL in mouse protection test after administration by oral gavage; type: functional; procedure, shortened: as §2
Mus musculus [21] = test: In vivo antibacterial activity (dose protecting 50% mice)against Gram-positive S aureus NCTC 10649M after subcutaneous administration.; type: functional; settings: sc; procedure, shortened: as §2
Escherichia coli [22] = test: In vitro antibacterial activity against Escherichia coli KNK 437 a ciprofloxacin less sensitive strain; type: functional; procedure, shortened: as §1
Mus musculus [23] = test: In vivo efficacy against Escherichia coli JUHL in mouse protection test after administration by oral gavage.; type: functional; procedure, shortened: as §2
Mus musculus [24] = test: InIn vivo efficacy against Escherichia coli JUHL in mouse protection test after administration by oral gavage; type: functional; procedure, shortened: as §2
Mus musculus [25] = test: IIn vivo efficacy against Escherichia coli JUHL in mouse protection test after by oral gavage; type: functional; procedure, shortened: as §2
Mus musculus [26] = test: n vivo efficacy against Streptococcus pneumoniae ATCC 6303 in mouse protection test after administration by oral gavage; type: functional; procedure, shortened: as §2
[27] = Pseudomonas aeruginosa, sc, read-out: ED50
[28] = Staphylococcus aureus, po, read-out: ED50
[29] = Streptococcus pneumoniae, sc, read-out: ED50
[30] = Escherichia coli, po, read-out: ED50
[31] = Escherichia coli, sc, read-out: ED50
[32] = Enterococcus faecium, ATCC 8043, read-out: MIC
[33] = Escherichia coli, read-out: MIC
[34] = Pseudomonas aeruginosa, read-out: MIC
[35] = Pseudomonas aeruginosa, DPHP 5263, read-out: MIC
[36] = Burkholderia cepacia, read-out: MIC
[37] = Staphylococcus aureus, read-out: MIC
[38] = Staphylococcus aureus, NCTC 10649, read-out: MIC
[39] = Streptococcus pyogenes, read-out: MIC
[40] = Pseudomonas aeruginosa, po, read-out: ED50

Structure (SMILES) | ED50 (Pseudomonas aeruginosa [2]; [27]) [mg/kg] | ED50 (Staphylococcus aureus [4]; [28]) [mg/kg] | ED50 (Staphylococcus aureus [5]) [mg/kg] | ED50 (Escherichia coli [7]; [30]) [mg/kg] | ED50 (Escherichia coli [8]; [31]) [mg/kg] | MIC (Staphylococcus aureus [11]) [mg/L] | MIC (Enterococcus faecium; [32]) [mg/L] | MIC (Escherichia coli [1]; [33]) [mg/L] | MIC (Pseudomonas aeruginosa [9]; [34]) [mg/L] | MIC (Pseudomonas aeruginosa [10]; [35]) [mg/L] | MIC (Burkholderia cepacia; [36]) [mg/L] | MIC (Staphylococcus aureus [11]; [37]) [mg/L] | MIC (Staphylococcus aureus [12]; [38]) [mg/L] | MIC (Streptococcus pyogenes [13]; [39]) [mg/L] | further results
CN[C@@H]1CN(c2c(F)cn3c(=O)c(C(=O)O)cc(C4CC4)c3c2C)C[C@H]1C (stereo in doubt; 3v) | 16.1 | 6.3 | 1.6 | 9.1 | 2.8 | 1.56 (≈ 4.18 µM) | – | – | – | – | – | – | – | – | MIC (Enterococcus faecium): 0.2 mg/L (≈ 0.536 µM); MIC (Escherichia coli [1]): 0.2 mg/L (≈ 0.536 µM); ED50 (Mus musculus [3]): > 50 mg/kg; ED50 (Mus musculus [6]): 13 mg/kg; ED50 (Streptococcus pneumoniae; [29]): 5 mg/kg; MIC (Pseudomonas aeruginosa [9]): 0.39 mg/L (≈ 1.04 µM); MIC (Pseudomonas aeruginosa [10]): 12.5 mg/L (≈ 33.5 µM); MIC (Burkholderia cepacia): 1.56 mg/L (≈ 4.18 µM); MIC (Staphylococcus aureus [12]): 0.02 mg/L (≈ 0.0536 µM); MIC (Streptococcus pyogenes [13]): 0.2 mg/L (≈ 0.536 µM)
Cc1c(N2CC[C@H](C)[C@H](N)C2)c(F)cn2c(=O)c(C(=O)O)cc(C3CC3)c12 (stereo in doubt; 3ss) | – | – | 3.3 | – | – | – | 0.2 (≈ 0.536 µM) | 0.39 (≈ 1.04 µM) | 0.78 (≈ 2.09 µM) | 12.5 (≈ 33.5 µM) | 1.56 (≈ 4.18 µM) | 1.56 (≈ 4.18 µM) | 0.05 (≈ 0.134 µM) | 0.1 (≈ 0.268 µM) | ED50 (Staphylococcus aureus [4]): 0.8 mg/kg; ED50 (Streptococcus pneumoniae): 1 mg/kg; ED50 (Escherichia coli [7]): 1.4 mg/kg; ED50 (Escherichia coli [8]): 0.6 mg/kg; ED50 (Mus musculus [14]): 2 mg/kg
Cc1c(N2C[C@@H](C)[C@H](N)C2)c(F)cn2c(=O)c(C(=O)O)cc(C3CC3)c12 | – | – | – | – | – | – | 0.05 (≈ 0.139 µM) | 0.05 (≈ 0.139 µM) | 0.2 (≈ 0.556 µM) | 1.56 (≈ 4.34 µM) | 0.78 (≈ 2.17 µM) | 0.78 (≈ 2.17 µM) | 0.02 (≈ 0.0556 µM) | – | MIC (Streptococcus pyogenes [15]): 0.05 mg/L (≈ 0.139 µM)
Cc1c(N2C[C@@H]3CCN[C@@H]3C2)c(F)cn2c(=O)c(C(=O)O)cc(C3CC3)c12 (stereo in doubt) | – | 1.5 | – | 1.1 | – | 3.1 (≈ 8.35 µM) | – | – | – | – | – | – | – | – | MIC (Enterococcus faecium): 0.1 mg/L (≈ 0.269 µM); MIC (Escherichia coli [1]): 0.1 mg/L (≈ 0.269 µM); ED50 (Pseudomonas aeruginosa [2]): 5 mg/kg; ED50 (Mus musculus [16]): 0.6 mg/kg; ED50 (Escherichia coli [8]): 0.5 mg/kg; ED50 (Pseudomonas aeruginosa [17]): 17.9 mg/kg; MIC (Burkholderia cepacia): 0.78 mg/L (≈ 2.1 µM); MIC (Staphylococcus aureus [18]): 0.05 mg/L (≈ 0.135 µM)
Cc1c(N2C[C@@H]3CCN[C@@H]3C2)c(F)cn2c(=O)c(C(=O)O)cc(C3CC3)c12 (stereo in doubt; 3gg) | 6.4 | – | 5 | – | 0.4 | 0.39 (≈ 1.05 µM) | 0.05 (≈ 0.135 µM) | 0.2 (≈ 0.538 µM) | – | – | 1.56 (≈ 4.2 µM) | – | 0.02 (≈ 0.0538 µM) | – | ED50 (Mus musculus [19]): 7.6 mg/kg; ED50 (Mus musculus [20]): 2.5 mg/kg; ED50 (Pseudomonas aeruginosa [17]): 39.1 mg/kg; ED50 (Mus musculus [21]): 0.7 mg/kg
Cc1c(N2C[C@H]3CNC[C@H]3C2)c(F)cn2c(=O)c(C(=O)O)cc(C3CC3)c12 | 6.4 | 12.5 | 1.2 | – | 0.7 | – | 0.1 (≈ 0.269 µM) | – | 0.2 (≈ 0.538 µM) | 6.2 (≈ 16.7 µM) | 3.1 (≈ 8.35 µM) | 6.2 (≈ 16.7 µM) | 0.05 (≈ 0.135 µM) | 0.1 (≈ 0.269 µM) | MIC (Escherichia coli [22]): 0.2 mg/L (≈ 0.538 µM); ED50 (Mus musculus [19]): 25.2 mg/kg; ED50 (Streptococcus pneumoniae; [29]): 1.3 mg/kg; ED50 (Mus musculus [23]): 5 mg/kg; ED50 (Pseudomonas aeruginosa [17]; [40]): 58.7 mg/kg
Cc1c(N2CC[C@H](C)[C@@H](N)C2)c(F)cn2c(=O)c(C(=O)O)cc(C3CC3)c12 | – | 1.9 | 0.5 | – | 1.7 | – | 0.05 (≈ 0.134 µM) | 0.39 (≈ 1.04 µM) | 0.39 (≈ 1.04 µM) | – | 3.1 (≈ 8.3 µM) | 0.39 (≈ 1.04 µM) | 0.01 (≈ 0.0268 µM) | 0.02 (≈ 0.0536 µM) | ED50 (Mus musculus [24]): 2.3 mg/kg
CN[C@@H]1CN(c2c(F)cn3c(=O)c(C(=O)O)cc(C4CC4)c3c2C)C[C@@H]1C | – | – | 1.3 | – | 0.5 | – | 0.1 (≈ 0.268 µM) | 0.1 (≈ 0.268 µM) | 0.39 (≈ 1.04 µM) | 6.1 (≈ 16.3 µM) | 1.56 (≈ 4.18 µM) | 0.39 (≈ 1.04 µM) | 0.02 (≈ 0.0536 µM) | 0.1 (≈ 0.268 µM) | ED50 (Mus musculus [25]): 2.7 mg/kg
Cc1c(N2CC[C@H](NCCF)C2)c(F)cn2c(=O)c(C(=O)O)cc(C3CC3)c12 | > 32 | 7.5 | 1.1 | 17.2 | 4.9 | – | 0.1 (≈ 0.255 µM) | 0.2 (≈ 0.511 µM) | 0.78 (≈ 1.99 µM) | 12.5 (≈ 31.9 µM) | 3.1 (≈ 7.92 µM) | 0.39 (≈ 0.996 µM) | 0.01 (≈ 0.0255 µM) | 0.1 (≈ 0.255 µM) | ED50 (Pseudomonas aeruginosa [17]; [40]): > 50 mg/kg; ED50 (Mus musculus [26]): 9.9 mg/kg

Source: ChEMBL document CHEMBL1132437, “Synthesis and antimicrobial activity of 4H-4-oxoquinolizine derivatives: consequences of structural modification at the C-8 position” (1999)
